Measurements reported in the EternaBench riboswitch data.

Tested on: MS2 coat protein
Assay: apparent Kd, MS2 coat protein; higher = weaker binding; RNA-MaP array
Outline: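 Designed RNAs were transcribed in place on an Illumina sequencing chip from sequenced DNA templates. At room temperature and with or without input ligand, they were incubated with fluorescently labeled MS2 coat protein from 1.5 nM to 3 μM, for 0.8–1.5 h at the lowest and 10–20 min at the highest concentrations. Apparent Kd is the median of the binding-curve fits made per cluster, with designs measured on fewer than 10 clusters excluded.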

[1] = designed as: ON switch for flavin mononucleotide, no ligand
[2] = ligand present: flavin mononucleotide, designed as: ON switch for flavin mononucleotide
[3] = designed as: OFF switch for flavin mononucleotide, no ligand
[4] = ligand present: flavin mononucleotide, designed as: OFF switch for flavin mononucleotide

Sequence | apparent Kd [3] [µM] | apparent Kd [4] [µM] | other results
UAGCAAUUACAUGAGGAUCACCCAUGUCUAUCGCAGAACAAGCAGGAUAUAGUGACACGACUCCGCUAGAAGGGCUCCUCUGUU | – | – | apparent Kd [1]: 0.0624 µM; apparent Kd [2]: 0.0553 µM
UAUCACUGGCAGAAGGUUCUCGGAAGCGAUGGUACUCUAUACAUGAGGAUCACCCAUGUCUACGGAAAGGAUAUGCCAUUGCGA | 0.07 | 0.176 | –
UAUGCGUUUUCAGGAUAUGCACACAUGAGGAUCACCCAUGUAGGUCUGCGGCGGCAUCCUCCUUUGCAGAAGGGAAUCGCGCUU | 0.0441 | 0.0716 | –
UAUGUACAUGAGGAUCACCCAUGUUAGGAUAUAUGGCCGCGCUUUAAACACCGUGCACAUAGAAGGAACAUUUG | 0.035 | 0.0337 | –
UAUGUCGGGAAGAAGGUAAUAACGGGAUUGACAUGAGGAUCACCCAUGUGUACGAGUUAGUUGCUUAAGGAUAUUCUCGCCCAU | 0.00637 | 0.00573 | –
UAUUGUUUAGGAUAUACAUGAGGAUCACCCAUGUCAACGACCGUUAUAAAAUCUAAGUGUAGAAGGAAACGCCC | 0.0135 | 0.0121 | –
UCAUCUGGGUCUUUGGUGCACAUGAGGAUCACCCAUGUAACUUAGGAUAUUAGUUAUGAUAUGAUUAAGAAGGAAGUCGCUAUU | 0.0152 | 0.0169 | –
UCAUGGUCAGGAUAUACGAUUAGACAUGGCUUCGAUAAGUCGUAGAAGGGACAUGAGGAUCACCCAUGUAGCAA | 0.109 | 0.0335 | –
UCGAUGGUAUCUGAUACCAGUAGCGUGCGUUACAUGAGGAUCACCCAUGUGCCUAUACUUUACCCUUGGCAGCAGUGGAUUCGAU | – | – | apparent Kd (designed as: ON switch for theophylline, no ligand): 0.207 µM; apparent Kd (ligand present: theophylline, designed as: ON switch for theophylline): 0.0585 µM
UCGGACGGAGGAUAUACUAUGACUCCCACGGCAUGUUACGCACAUGAGGAUCACCCAUGUAGAAGGCCGCCUAA | 0.00427 | 0.00741 | –
UCGGUUCGCGGAGGAUAUACUUCACUUCAGGAAGUAGAAGGCCGGCGGUGCUAAGGGUCACAUGAGGAUCACCCAUGUCUUCAC | – | – | apparent Kd [1]: 0.0306 µM; apparent Kd [2]: 0.0207 µM
UCGUGCAGUGAGGAUAUCCCGAAGGCUUCCAUUGGAGAAGGCACUACAUGAGGAUCACCCAUGUGGCUUGAUAA | 0.044 | 0.0565 | –
UGACUGUGUGAGAAGGUGUUCCGCGCCCGGCCACAAGGAUAUCACAACGCUGCCCUACAUGAGGAUCACCCAUGUGAUUGCUAC | – | – | apparent Kd [1]: 0.0295 µM; apparent Kd [2]: 0.0258 µM
UGAUUACAUGAGGAUCACCCAUGUGACUACGCCUCAGGAUAUGAUGACAAAUUCUAGAAGUCAGAAGGGAGUUUGU | – | – | apparent Kd [1]: 0.0291 µM; apparent Kd [2]: 0.0213 µM
UGGUCACAUGAGGAUCACCCAUGUAAGGAUAUCCGCGCCAUAGAGGAAAAGACGGUAUGGAGAAGGUACAGCUU | 0.0299 | 0.0269 | –
UUAAUACAUGAGGAUCACCCAUGUUAGGAUAUAGAAAUCGCUGGUGCGAGAAGACAGGCUAGAAGGAACACGGA | 0.0102 | 0.00962 | –
UUACAGUCAGGAUAUUGAGUCACCCACAUGAGGAUCACCCAUGUACCUCGAAAACUGGAGCAAGAAGGGACUGCUG | 0.0189 | 0.0264 | –
UUAUAAGAGAUAGGAUAUUCCGACAAAAUCGAUGAAGAAGGAUCACUCAAAACAUGAGGAUCACCCAUGUAUAUAACAAAUGUU | – | – | apparent Kd [1]: 0.0575 µM; apparent Kd [2]: 0.0254 µM
UUCCCUGCUUAGGAUAUCUAGACAAGACGGUCAAGAGAAGGAAGUACAUGAGGAUCACCCAUGUUUAGCAUGAA | 0.0105 | 0.0142 | –
UUCGCCACGCAAGGAUAUGAUACUUAUUGCUGUUCAGAAGGUGCGACAUGAGGAUCACCCAUGUGGUGUGUCCAGGGAGGCUAG | 0.333 | 0.336 | –
UUGGCGUCAGGAUAUACCGGUCGAUUCACAAUGAACUCCGUACAUGAGGAUCACCCAUGUAGAAGGGACAGUGG | 0.00622 | 0.00607 | –
UUGUCCCGAGGAUAUGAGAGGGAGUACAUGAGGAUCACCCAUGUCAUGAAUCUUCAUAUCUCAGAAGGCGGUUGAU | 0.00485 | 0.00624 | –
UUUACCGACACAGAUCACUAAAACCUUGAUACCAGUCCCAGUGGCGACCCUUGGCAGCAAUAUACAUGAGGAUCACCCAUGUGCA | – | – | apparent Kd (designed as: OFF switch for theophylline, no ligand): 0.0147 µM; apparent Kd (ligand present: theophylline, designed as: OFF switch for theophylline): 0.0167 µM
UUUUCUGAGGAGAAGGACGACCACAAACAUGAGGAUCACCCAUGUCUUACUAUCUGACCGCCAUCGUAGGAUAUCCCGAGGGAG | – | – | apparent Kd [1]: 0.0112 µM; apparent Kd [2]: 0.0102 µM
UUUUUAUGGCAGACUACCGCACAUGAGGAUCACCCAUGUUACAGAAGGGACCACAUCCCACCUGGUCAGGAUAUGUAUACGCGG | 0.00907 | 0.00677 | –
UUUUUCCUGUAUAUCGGUACAUGAGGAUCACCCAUGUUCCCAGAGGAUAUUUGAUGGUGGGUAACAAAGAAGGCUGGCUACAGG | – | – | apparent Kd [1]: 0.0206 µM; apparent Kd [2]: 0.00931 µM
